In general, IC50 refers to the concentration needed to halve the response being measured. The term CC50 denotes the concentration giving 50% cytotoxicity. A word on the inhibition: it is how much of the control response was suppressed.

A value given as a limit tells only on which side of the number the result lay.

Data set [1] has as its system Hepatitis C virus. The data set can be described thus: Antiviral activity against HCV genotype 2a J6/JFH1 infected in human Huh7.5 cells after 3 days by gaussia luciferase assay. It is filed as functional, organism-based, Hepacivirus hominis. Conditions: subtype 2a J6/JFH1, Huh-7, 72 h. A digest of the protocol:
(§1)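 Huh7.5 cells stably infected with J6/JFH1-GLuc, kept in DMEM/10% FBS, glutamine, NEAA, pen/strep at 37 °C, 5% CO2. 10,000 cells/well; serially diluted compound added 1 h after plating; 3-day incubation. Replication read as Gaussia luciferase activity in supernatant; viability by Presto Blue.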

For data set [2], the target named is T1, Phosphatidylinositol 3-kinase catalytic subunit type 3 (Homo sapiens, UniProt Q8NEB9). The data set can be described thus: Inhibition of GST-tagged recombinant human full length VPS34 expressed in baculovirus preincubated for 15 mins followed by addition of cold ATP/gamma32P-ATP measured after 1 hr in presence of MnCl2. A digest of the protocol: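 Radiometric membrane-capture assay, 10 nM purchased vps34, 15 min preincubation with inhibitor, then 1 h reaction. Final: 50 mM HEPES pH 7.5, 0.1% CHAPS, 2mM MnCl2, 1 mM EGTA, 2 mM DTT, 100 µM PI in PI:DOPS:DOPC, 500 ng/µL BSA, 2% DMSO, 10 µM ATP, 2.5 uCi γ32P-ATP; spots washed, phosphorimaged.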

Data set [3] in a line: Cytotoxicity against human Huh7.5 cells after 3 days by presto blue assay. It is filed as cell-based, Huh-7. Put shortly:
as §1

The nature of data set [4]: Inhibition of GST-tagged recombinant human full length PI4K3beta expressed in insect cells preincubated for 15 mins followed by addition of cold ATP/gamma32P-ATP measured after 30 mins in presence of MgCl2. Put shortly:
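Membrane-capture radiometric assay. Purchased enzyme, final 2.5 nM. Enzyme preincubated 15 min with inhibitor (diluted in 10% DMSO), then 30 min reaction. Final: 20 mM Bis-Tris propane pH 7.5, 10 mM MgCl2, 0.075 mM Triton X-100, 0.5 mM EGTA, 1 mM DTT, 100 µM PI in PI:DOPS:DOPC, 500 ng/µL BSA, 2% DMSO, 10 µM ATP, 1 uCi γ32P-ATP. Product spotted on nitrocellulose, washed in 1M NaCl/1% phosphoric acid, phosphorimaged.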

Data set [5] has as its target T2, Phosphatidylinositol 4,5-bisphosphate 3-kinase catalytic subunit gamma isoform (Homo sapiens, UniProt P48736). The data set can be described thus: Inhibition of histidine-tagged recombinant human full length PI3Kgamma expressed in insect cells preincubated for 15 mins followed by addition of cold ATP/gamma32P-ATP measured after 15 mins in presence of MgCl2.
Target sequence in this assay (P48736 whole entry, canonical isoform): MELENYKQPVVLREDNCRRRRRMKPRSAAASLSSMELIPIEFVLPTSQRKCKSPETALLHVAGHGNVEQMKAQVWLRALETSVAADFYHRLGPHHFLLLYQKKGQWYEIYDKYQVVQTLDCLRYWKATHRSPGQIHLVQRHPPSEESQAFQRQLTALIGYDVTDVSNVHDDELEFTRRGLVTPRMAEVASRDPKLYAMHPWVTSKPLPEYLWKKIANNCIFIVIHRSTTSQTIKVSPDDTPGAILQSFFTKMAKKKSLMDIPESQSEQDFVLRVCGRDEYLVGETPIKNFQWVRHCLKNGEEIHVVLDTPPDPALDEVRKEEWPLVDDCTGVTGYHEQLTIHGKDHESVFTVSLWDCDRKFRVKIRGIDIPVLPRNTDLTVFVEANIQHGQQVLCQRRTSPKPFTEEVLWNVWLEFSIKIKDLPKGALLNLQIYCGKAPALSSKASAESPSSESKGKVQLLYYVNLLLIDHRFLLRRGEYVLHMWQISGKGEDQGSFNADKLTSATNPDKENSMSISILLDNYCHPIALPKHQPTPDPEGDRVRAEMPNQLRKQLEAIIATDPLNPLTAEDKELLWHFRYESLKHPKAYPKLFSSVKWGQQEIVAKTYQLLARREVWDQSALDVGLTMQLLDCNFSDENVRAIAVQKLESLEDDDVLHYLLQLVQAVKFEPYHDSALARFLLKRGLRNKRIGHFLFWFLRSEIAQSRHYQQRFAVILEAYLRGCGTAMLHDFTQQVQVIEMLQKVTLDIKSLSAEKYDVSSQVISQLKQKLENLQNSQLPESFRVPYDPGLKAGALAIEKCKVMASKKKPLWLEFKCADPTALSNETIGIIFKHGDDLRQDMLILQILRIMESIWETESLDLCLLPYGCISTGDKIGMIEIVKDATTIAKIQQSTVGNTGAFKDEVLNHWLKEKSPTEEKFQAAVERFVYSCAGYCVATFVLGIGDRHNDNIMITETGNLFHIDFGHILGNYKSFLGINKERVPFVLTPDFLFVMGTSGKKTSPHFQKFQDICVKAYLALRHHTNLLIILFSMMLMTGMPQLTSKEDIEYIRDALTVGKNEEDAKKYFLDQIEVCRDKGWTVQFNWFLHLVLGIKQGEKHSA
Data set [6] has as its target T2, Phosphatidylinositol 4,5-bisphosphate 3-kinase catalytic subunit gamma isoform. The data set can be described thus: Inhibition of histidine-tagged recombinant human full length PI3Kgamma expressed in insect cells at 50 uM preincubated for 15 mins followed by addition of cold ATP/gamma32P-ATP measured after 15 mins in presence of MgCl2.
Target sequence in this assay (P48736 whole entry, looked up, canonical isoform): as the sequence (P48736 whole entry, canonical isoform) above
The target in data set [7] is T3, Phosphatidylinositol 4,5-bisphosphate 3-kinase catalytic subunit delta isoform (Homo sapiens) (UniProt O00329).
T3 sequence (whole entry): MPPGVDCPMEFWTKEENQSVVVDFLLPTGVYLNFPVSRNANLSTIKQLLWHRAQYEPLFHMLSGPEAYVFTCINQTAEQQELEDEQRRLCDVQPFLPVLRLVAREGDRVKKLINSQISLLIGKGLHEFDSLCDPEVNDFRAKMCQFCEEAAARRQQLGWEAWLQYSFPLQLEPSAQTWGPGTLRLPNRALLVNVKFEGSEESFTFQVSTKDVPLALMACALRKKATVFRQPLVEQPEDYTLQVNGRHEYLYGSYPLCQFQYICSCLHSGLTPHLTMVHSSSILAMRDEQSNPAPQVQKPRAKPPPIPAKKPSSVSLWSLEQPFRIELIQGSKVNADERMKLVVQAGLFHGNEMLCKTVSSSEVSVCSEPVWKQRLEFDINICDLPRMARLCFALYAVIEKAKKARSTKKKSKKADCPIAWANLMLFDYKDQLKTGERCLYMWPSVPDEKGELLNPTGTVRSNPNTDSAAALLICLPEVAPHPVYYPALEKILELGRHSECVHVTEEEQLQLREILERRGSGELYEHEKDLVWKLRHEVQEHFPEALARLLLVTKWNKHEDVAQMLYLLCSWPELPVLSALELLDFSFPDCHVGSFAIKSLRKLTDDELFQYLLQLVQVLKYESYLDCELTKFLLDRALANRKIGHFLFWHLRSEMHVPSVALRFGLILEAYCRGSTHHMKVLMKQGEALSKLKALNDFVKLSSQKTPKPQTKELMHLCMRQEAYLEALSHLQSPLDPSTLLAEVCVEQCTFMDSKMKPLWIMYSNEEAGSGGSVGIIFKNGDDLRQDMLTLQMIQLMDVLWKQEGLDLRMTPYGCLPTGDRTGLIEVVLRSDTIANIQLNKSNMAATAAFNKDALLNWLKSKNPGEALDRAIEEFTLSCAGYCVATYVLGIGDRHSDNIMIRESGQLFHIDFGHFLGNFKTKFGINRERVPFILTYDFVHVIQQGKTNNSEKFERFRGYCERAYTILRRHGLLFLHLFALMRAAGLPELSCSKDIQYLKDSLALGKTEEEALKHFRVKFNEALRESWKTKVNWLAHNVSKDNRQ
The data set can be described thus: Inhibition of histidine-tagged recombinant human full length PI3Kdelta expressed in baculovirus at 50 uM preincubated for 15 mins followed by addition of cold ATP/gamma32P-ATP measured after 20 mins in presence of MgCl2.

Data set [8] has as its target T1, Phosphatidylinositol 3-kinase catalytic subunit type 3. The data set can be described thus: Inhibition of GST-tagged recombinant human full length VPS34 expressed in baculovirus at 50 uM preincubated for 15 mins followed by addition of cold ATP/gamma32P-ATP measured after 1 hr in presence of MnCl2.
The target in data set [9] is T4, Phosphatidylinositol 4,5-bisphosphate 3-kinase catalytic subunit delta isoform (Homo sapiens, UniProt O00329).
T4 sequence (O00329 whole entry): T3 sequence (whole entry)
The data set can be described thus: Inhibition of histidine-tagged recombinant human full length PI3Kdelta expressed in baculovirus preincubated for 15 mins followed by addition of cold ATP/gamma32P-ATP measured after 20 mins in presence of MgCl2. A digest of the protocol: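 Final: 50 mM HEPES pH 7.5, 100 mM NaCl, 0.03% CHAPS, 10 mM MgCl2, 1 mM EGTA, 2 mM DTT, 80 µM PIP2 (PIP2:DOPS:DOPC), 500 ng/µL BSA, 2% DMSO, 10 µM ATP, 2.5 uCi γ32P-ATP. Nitrocellulose capture, phosphorimaging.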

T1 sequence (Q8NEB9 whole entry): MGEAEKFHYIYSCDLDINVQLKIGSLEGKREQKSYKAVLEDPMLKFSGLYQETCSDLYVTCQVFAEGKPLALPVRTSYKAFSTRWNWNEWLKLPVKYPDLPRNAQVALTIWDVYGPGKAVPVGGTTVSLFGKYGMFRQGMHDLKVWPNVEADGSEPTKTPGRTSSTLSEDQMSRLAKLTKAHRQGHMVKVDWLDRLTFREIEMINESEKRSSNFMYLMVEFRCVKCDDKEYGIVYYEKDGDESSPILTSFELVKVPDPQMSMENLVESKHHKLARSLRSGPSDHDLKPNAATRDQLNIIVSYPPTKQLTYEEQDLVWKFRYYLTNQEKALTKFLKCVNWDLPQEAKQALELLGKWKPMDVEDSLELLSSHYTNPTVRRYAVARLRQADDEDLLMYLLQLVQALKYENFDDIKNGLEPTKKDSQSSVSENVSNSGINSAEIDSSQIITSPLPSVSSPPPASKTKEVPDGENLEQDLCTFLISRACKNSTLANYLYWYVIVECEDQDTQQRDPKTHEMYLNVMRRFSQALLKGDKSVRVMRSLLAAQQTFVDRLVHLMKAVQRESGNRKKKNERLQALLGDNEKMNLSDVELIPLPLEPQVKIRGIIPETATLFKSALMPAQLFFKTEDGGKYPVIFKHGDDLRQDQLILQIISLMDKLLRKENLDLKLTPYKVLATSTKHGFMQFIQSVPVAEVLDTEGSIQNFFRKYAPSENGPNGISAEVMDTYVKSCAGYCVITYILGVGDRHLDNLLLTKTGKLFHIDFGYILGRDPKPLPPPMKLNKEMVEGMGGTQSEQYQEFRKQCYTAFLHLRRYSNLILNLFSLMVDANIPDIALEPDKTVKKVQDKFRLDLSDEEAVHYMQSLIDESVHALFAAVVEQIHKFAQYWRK

Regarding `CC(=O)/N=c1/[nH]c(C)c(-c2ccc(Cl)c(S(=O)(=O)NCCO)c2)s1`, the IC50 in data set [1] came to 4800 nM; in data set [2], 307 nM; in [4] it was 17 nM. In addition, in [3], half-maximal cytotoxicity (CC50 at 72 h) was put at 10000 nM.

Consider `COc1ccc(-c2sc(NC(=O)C(C)(C)C)nc2C)cc1S(=O)(=O)NCCO`, for which the IC50 in data set [5] is over 50000 nM; in data set [1], 17000 nM; in [2] it was over 50000 nM; in [4], 36 nM. For the same compound, the inhibition in [6] is under 20%; in [7], under 50%; in data set [8], under 20%. Also, in [3], the CC50 at 72 h was over 40000 nM.

For the compound `Cc1nc(NC(=O)C2CCCC2)sc1-c1ccc(Cl)c(S(=O)(=O)NCCO)c1`, the IC50 was 1500 nM in [5]; 4400 nM in [1]; 340 nM in data set [9]; over 50000 nM in [2]; 16 nM in data set [4]. In [3], the CC50 at 72 h was 20000 nM.

As to `COc1ccc(-c2sc(NC(C)=O)nc2C)cc1S(=O)(=O)NCCO`, the IC50 in data set [5] is 181 nM; in data set [1], 29000 nM; in data set [9] it was 223 nM; in data set [2], over 50000 nM; in data set [4] it was 4.4 nM. In data set [3], this compound showed a CC50 at 72 h of 42000 nM.

For the compound `CC(=O)Nc1nc(C)c(-c2ccc(Br)c(S(=O)(=O)NCCO)c2)s1`, the IC50 in data set [5] turned out to be 21 nM; in data set [1] it was 3000 nM; in data set [9] it was 33 nM; in [2], 146 nM; in [4], 5.3 nM. In data set [3], this compound had a CC50 at 72 h of 5500 nM.

In the case of `CC(=O)Nc1nc(C)c(-c2ccc(Cl)c(S(=O)(=O)Nc3ccc(O)cc3)c2)s1`, the IC50 in data set [5] came to 5 nM; in data set [1], 570 nM; in data set [9] it was 4.9 nM; in data set [2], 32 nM; in [4] it was 4.2 nM. This compound had a CC50 at 72 h in data set [3] of 7000 nM.

As to `CC(=O)Nc1nc(C)c(-c2ccc(Cl)c(S(=O)(=O)Nc3ccc(F)cc3)c2)s1`, the IC50 in [5] worked out at 31 nM; in data set [1], 5900 nM; in data set [9], 29 nM; in data set [2], 245 nM; in [4], 23 nM. The midpoint of cytotoxicity in [3], the CC50 at 72 h, lay at 13000 nM.

In the case of `Cc1nc(NC(=O)C(C)(C)C)sc1-c1ccc(Cl)c(S(=O)(=O)NCCO)c1`, the IC50 in data set [5] was 3700 nM; in [1], 6800 nM; in data set [9], 1570 nM; in data set [2], over 50000 nM; in data set [4] it was 5.5 nM. The compound also returned a CC50 at 72 h in [3] of 33000 nM.
